What was measured:
Mus musculus [1] = test: Percent increase in life span at dose 60 mg/kg/day in 10 mice implanted with P388 leukemia cell line; format: functional
Method in brief: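 Female DBA2 mice inoculated iv on day 0 with 10^4 P388 cells; single iv treatment on day 1 with drug as sulfate salt in physiological saline. Survival followed; %ILS from all deaths and survivors as (T/C × 100) − 100, maximal MST 30 days; survivors counted on days 30 and 60. Most experiments confirmed three times.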

Mus musculus [2] = test: Percent increase in life span at dose 65 mg/kg/day in 7 mice implanted with P388 leukemia cell line for 1,8,15 schedule day in Exp-1; format: functional
Mus musculus [3] = test: Number of survivors on 30th day at dose 5 mg/kg/day in 10 mice implanted with P388 leukemia cell line; 0 /10; format: functional
Mus musculus [4] = test: Percent increase in life span at dose 4 mg/kg/day in 7 mice implanted with P388 leukemia cell line for 1,8,15 scheduled day from Exp-1; format: functional
Mus musculus [5] = test: Number of survivors on 30th day at dose 11 mg/kg/day in 10 mice implanted with P388 leukemia cell line; 0/10; format: functional
Mus musculus [6] = test: Number of survivors of DBA2 mice on 60th day after inoculation with L1210 leukemia cell line intraperitoneally at a dose of 2 mg/kg/day; 0/11; format: functional; details: route intraperitoneal
Mus musculus [7] = test: Number of survivors of DBA2 mice on 60th day after inoculation with L1210 leukemia cell line intravenously at a dose of 2 mg/kg/day; 0/10; format: functional; details: route intravenous
Mus musculus [8] = test: Percent increase in life span of BDF1 mice after inoculation with P388 leukemia cells intraperitoneally at a dose of 0.22 mg/kg per day for 1-9 scheduled days; details: P388, ip
Mus musculus [9] = test: Percent increase in life span of BDF1 mice after inoculation with P388 leukemia intraperitoneally at a dose of 2.5 mg/kg per day; details: P388, ip
Mus musculus [10] = test: Number of survivors on 60th day at dose 2.5 mg/kg/day in 7 mice implanted with P388 leukemia cell line for 1,8,15 scheduled days from Exp-2; 0/11; format: functional

CCOC(=O)[C@H](Cc1c[nH]c2ccccc12)NC(=O)[C@@]1(O)[C@H](O)[C@]2(CC)C=CCN3CC[C@@]4(c5cc([C@@]6(C(=O)OC)C[C@H]7C[N@](CCc8c6[nH]c6ccccc86)C[C@](O)(CC)C7)c(OC)cc5N(C)[C@@]14C)[C@@H]32
ILS at 60 mg/kg/day (Mus musculus [1]): > 178%
ILS at 65 mg/kg/day (Mus musculus [2]): 88%

CC[C@]1(O)C[C@@H]2CN(CCc3c([nH]c4ccccc34)[C@@](C(=O)OC)(c3cc4c(cc3OC)N(C)[C@H]3[C@@](O)(C(=O)OC)[C@H](OC(C)=O)[C@]5(CC)C=CCN6CC[C@]43[C@@H]65)C2)C1 [VINBLASTINE]
Survivors (Mus musculus [3]): 0
ILS at 4 mg/kg/day (Mus musculus [4]): 58%
Survivors (Mus musculus [5]): 0

CC[C@]1(O)C[C@H]2CN(CCc3c([nH]c4ccccc34)[C@@](C(=O)OC)(c3cc4c(cc3OC)N(C=O)[C@H]3[C@@](O)(C(=O)OC)[C@H](OC(C)=O)[C@]5(CC)C=CCN6CC[C@]43[C@@H]65)C2)C1 [VINCRISTINE]
Survivors (Mus musculus [6]): 0
Survivors (Mus musculus [7]): 0
ILS at 0.22 mg/kg/day (Mus musculus [8]): 146%

CC[C@]1(O)C[C@@H]2CN(CCc3c([nH]c4ccccc34)[C@@](C(=O)OC)(c3cc4c(cc3OC)N(C)[C@H]3[C@@](O)(C(N)=O)[C@H](O)[C@]5(CC)C=CCN6CC[C@]43[C@@H]65)C2)C1 [VINDESINE]
ILS at 2.5 mg/kg/day (Mus musculus [9]): 150%
Survivors (Mus musculus [10]): 0
